Test results as given in ChEMBL document CHEMBL1133569, “A potent, long-acting, orally active (2R)-2-[(1R)-3, 3-difluorocyclopentyl]-2-hydroxy-2-phenylacetamide: novel muscarinic M(3) receptor antagonist with high selectivity for M(3) over M(2) receptors” (J Med Chem, 2000).

Experiments:
[1] = target: T1, Muscarinic acetylcholine receptor M3 (Homo sapiens, UniProt P20309); test: Inhibition of [3H]NMS binding to human muscarinic acetylcholine receptor M3 expressed in CHO cells; type: cell-based
Outline: (§1)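 Competition binding against [3H]-NMS on membranes from CHO cells expressing cloned human m2 or m3 receptors. Affinity is taken from inhibition of specific binding, as the mean of two or more independent assays.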

[2] = target: T2, Muscarinic acetylcholine receptor M2 (Homo sapiens, UniProt P08172); test: Inhibition of [3H]NMS binding to human muscarinic acetylcholine receptor M2 expressed in CHO cells; type: cell-based; outline: as §1
T2 sequence (P08172 whole entry): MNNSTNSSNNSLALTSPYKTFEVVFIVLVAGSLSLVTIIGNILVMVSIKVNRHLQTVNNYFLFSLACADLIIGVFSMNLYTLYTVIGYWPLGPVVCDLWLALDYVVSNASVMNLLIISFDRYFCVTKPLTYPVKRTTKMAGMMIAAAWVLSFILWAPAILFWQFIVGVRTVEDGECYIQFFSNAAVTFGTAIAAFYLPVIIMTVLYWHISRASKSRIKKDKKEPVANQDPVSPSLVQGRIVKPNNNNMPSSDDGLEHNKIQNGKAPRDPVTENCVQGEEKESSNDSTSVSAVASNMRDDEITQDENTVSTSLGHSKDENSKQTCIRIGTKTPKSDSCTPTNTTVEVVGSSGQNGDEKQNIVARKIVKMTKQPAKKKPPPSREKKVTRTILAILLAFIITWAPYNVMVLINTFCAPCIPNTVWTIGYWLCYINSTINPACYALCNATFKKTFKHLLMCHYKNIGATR

[3] = organism: Canis familiaris; test: In vitro metabolic stability in dog hepatic microsomes (1 mg protein/mL), expressed as the percent remaining after 30 min of incubation at […].; type: functional; settings: Canis lupus familiaris, Liver, 37 °C
Outline: (§2)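 Test compound at 10 µM incubated 30 min at 37 °C with dog or human hepatic microsomes (1 mg protein/mL). Read-out is percent of parent remaining. More than 2 determinations.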

[4] = organism: Homo sapiens; test: In vitro metabolic stability in human hepatic microsomes (1 mg protein/mL) was reported as the percent remaining after 30 min of incubation […]; type: functional; settings: Liver; outline: as §2
[5] = organism: Homo sapiens; test: In vitro metabolic stability in human hepatic microsomes (1 mg protein/mL), expressed as the percent remaining after 30 min of incubation at […].; type: functional; settings: Liver, 37 °C; outline: as §2
[6] = system: Canis familiaris; test: Metacholine provocation test was conducted 4 hr after oral administration (1 mg/kg) in anesthetized dogs. The bronchodilatory activity is expressed as shifts; type: functional, Canis lupus familiaris
[7] = target: T1, Muscarinic acetylcholine receptor M3; test: Ability to inhibit binding of [3H]NMS was determined by receptor binding assay using membranes from chinese hamster ovary (CHO) cells expressing cloned Muscarinic acetylcholine receptor M3; type: cell membranes
Outline: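 Radioligand displacement of [3H]-NMS specific binding on membranes prepared from CHO cells transfected with cloned human m3 receptor. Affinity was derived from inhibition of specific binding. Each value is the mean of two or more independent assays.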

T1 sequence (P20309 whole entry): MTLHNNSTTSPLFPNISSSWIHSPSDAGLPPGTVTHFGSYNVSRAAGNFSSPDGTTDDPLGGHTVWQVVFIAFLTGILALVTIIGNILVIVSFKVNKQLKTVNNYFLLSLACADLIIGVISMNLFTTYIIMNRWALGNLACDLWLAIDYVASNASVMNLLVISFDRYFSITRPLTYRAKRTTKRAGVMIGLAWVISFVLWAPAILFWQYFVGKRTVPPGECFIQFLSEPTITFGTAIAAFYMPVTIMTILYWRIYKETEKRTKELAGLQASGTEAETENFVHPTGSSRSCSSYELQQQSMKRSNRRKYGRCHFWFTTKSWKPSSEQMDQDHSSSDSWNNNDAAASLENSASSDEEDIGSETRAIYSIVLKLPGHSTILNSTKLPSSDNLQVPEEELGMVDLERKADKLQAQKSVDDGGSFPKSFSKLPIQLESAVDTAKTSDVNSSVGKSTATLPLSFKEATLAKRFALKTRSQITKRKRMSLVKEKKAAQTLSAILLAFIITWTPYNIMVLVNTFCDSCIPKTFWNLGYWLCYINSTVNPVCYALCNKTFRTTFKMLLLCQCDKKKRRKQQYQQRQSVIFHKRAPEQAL

Row | Compound | Ki [1] [nM] | Ki [2] [nM] | Metabolic stability [3] [%] | Metabolic stability [4] [%] | Metabolic stability [5] [%] | Activity [6] | Ki [7] [nM]
1 | Cc1ccccc1CN1CCC(NC(=O)C(O)(c2ccccc2)C2CCCC2)CC1 (centres undefined) | 220 | 37000 | – | – | – | – | –
2 | Cc1ccc(CN2CCC(NC(=O)C(O)(c3ccccc3)C3CCCC3)CC2)cc1 (centres undefined) | 6.4 | 22 | – | – | – | – | –
3 | COc1cccc(CN2CCC(NC(=O)C(O)(c3ccccc3)C3CCCC3)CC2)c1 (centres undefined) | 5.9 | 270 | – | – | – | – | –
4 | O=C(NC1CCN(Cc2cccc(F)c2)CC1)[C@](O)(c1ccccc1)[C@@H]1CCC(F)(F)C1 | 3.1 | 480 | 23 | 52 | – | – | –
5 | Nc1cccc(CN2CCC(NC(=O)[C@](O)(c3ccccc3)[C@@H]3CCC(F)(F)C3)CC2)c1 | 6.9 | 330 | 88 | – | 90 | – | –
6 | Cc1cccc(CN2CCC(NC(=O)C(O)(c3ccccc3)C3CCCC3)CC2)c1 (centres undefined) | 2.3 | 70 | – | – | – | – | –
7 | CC(C)=CCCN1CCC(NC(=O)[C@](O)(c2ccccc2)C2CCCC2)CC1 | – | 490 | 31 | – | 54 | 5.2 | –
8 | O=C(NC1CCN(CC2CCCCC2)CC1)C(O)(c1ccccc1)C1CCCC1 (centres undefined) | 17 | 3300 | – | – | – | – | –
9 | O=C(NC1CCN(CC2CCCCCC2)CC1)[C@](O)(c1ccccc1)[C@@H]1CCC(F)(F)C1 | – | 17000 | – | – | – | – | 28
10 | Nc1cccc(CN2CCC(NC(=O)[C@](O)(c3ccccc3)[C@@H]3CCC(F)(F)C3)CC2)n1 | 2.8 | 530 | 84 | – | 80 | >64 | –
11 | Cc1cccc(CN2CCC(NC(=O)C(O)(c3ccccc3)C3CCCC3)CC2)n1 (centres undefined) | 11 | 2400 | – | – | – | – | –
12 | O=C(NC1CCN(Cc2ccsc2)CC1)C(O)(c1ccccc1)C1CCCC1 (centres undefined) | 3.6 | 79 | – | – | – | – | –
13 | CC(C)=CCCN1CCC(NC(=O)[C@](O)(c2ccccc2)[C@H]2CC[C@H](F)C2)CC1 | 19 | 1300 | 60 | – | 66 | – | –
14 | O=C(NC1CCN(Cc2ccccn2)CC1)C(O)(c1ccccc1)C1CCCC1 (centres undefined) | 14 | 320 | – | – | – | – | –
15 | CC(C)=CCCN1CCC(NC(=O)[C@](O)(c2ccccc2)[C@H]2CCC(F)(F)C2)CC1 | 16 | 1400 | 77 | – | 75 | – | –
16 | CC(C)=CCCN1CCC(NC(=O)[C@](O)(c2ccccc2)[C@H]2CC[C@@H](F)C2)CC1 | 11 | 2300 | 64 | – | 75 | – | –
17 | O=C(NC1CCN(Cc2ccccn2)CC1)[C@](O)(c1ccccc1)[C@@H]1CCC(F)(F)C1 | 13 | 2400 | 45 | – | 60 | – | –
18 | CC(C)=CCCN1CCC(NC(=O)[C@](O)(c2ccccc2)[C@H]2CC[C@H](O)C2)CC1 | 18 | 2300 | 75 | – | 76 | 2.9 | –
19 | O=C(NC1CCN(CC2CCCCC2)CC1)[C@](O)(c1ccccc1)[C@@H]1CCC(F)(F)C1 | 18 | 21000 | 70 | – | 86 | 2.3 | –
20 | Cc1cccc(CN2CCC(NC(=O)[C@](O)(c3ccccc3)[C@@H]3CCC(F)(F)C3)CC2)n1 | – | – | 24 | – | 52 | – | –

Row | Compound | Ki [1] [nM] | Ki [2] [nM] | Metabolic stability [3] [%] | Metabolic stability [4] [%] | Metabolic stability [5] [%] | Activity [6] | Ki [7] [nM]
21 | O=C(NC1CCN(Cc2cccc(O)c2)CC1)[C@](O)(c1ccccc1)[C@@H]1CCC(F)(F)C1 | 5.4 | 37 | 73 | – | 56 | – | –
22 | Nc1ccc(CN2CCC(NC(=O)[C@](O)(c3ccccc3)[C@@H]3CCC(F)(F)C3)CC2)cc1 | 7.8 | 220 | 89 | – | 88 | 43 | –
23 | Cc1cccc(CN2CCC(NC(=O)[C@](O)(c3ccccc3)[C@@H]3CCC(F)(F)C3)CC2)c1 | – | 310 | 32 | – | 55 | 25 | 2
24 | O=C(NC1CCN(CC2CCCCCC2)CC1)C(O)(c1ccccc1)C1CCCC1 (centres undefined) | 12 | 3100 | – | – | – | – | –
25 | O=C(NC1CCN(Cc2cccnc2)CC1)C(O)(c1ccccc1)C1CCCC1 (centres undefined) | 100 | 4600 | – | – | – | – | –
26 | O=C(NC1CCN(Cc2ccccc2)CC1)C(O)(c1ccccc1)C1CCCC1 (centres undefined) | – | 30 | – | – | – | – | –
27 | O=C(NC1CCN(Cc2ccccc2)CC1)[C@](O)(c1ccccc1)[C@@H]1CCC(F)(F)C1 | 3.8 | 260 | 45 | – | 47 | – | –
28 | CC(C)=CCCN1CCC(NC(=O)[C@](O)(c2ccccc2)[C@@H]2CCC(F)(F)C2)CC1 | 6.2 | 2000 | 70 | – | 68 | 4.2 | –
29 | O=C(NC1CCN(Cc2ccncc2)CC1)C(O)(c1ccccc1)C1CCCC1 (centres undefined) | 190 | 6400 | – | – | – | – | –
30 | O=C(NC1CCN(Cc2ccsc2)CC1)[C@](O)(c1ccccc1)[C@@H]1CCC(F)(F)C1 | – | – | 37 | – | 35 | – | –
31 | Nc1ccc(CN2CCC(NC(=O)[C@](O)(c3ccccc3)[C@@H]3CCC(F)(F)C3)CC2)nc1 | 15 | 930 | – | – | – | – | –
32 | NCc1cccc(CN2CCC(NC(=O)[C@](O)(c3ccccc3)[C@@H]3CCC(F)(F)C3)CC2)c1 | 21 | 3400 | 77 | – | 80 | – | –
33 | O=C(NC1CCN(Cc2cccc(CO)c2)CC1)[C@](O)(c1ccccc1)[C@@H]1CCC(F)(F)C1 | – | 6900 | 73 | – | 34 | 3.1 | –
34 | O=C(NC1CCN(CC2CCCC2)CC1)C(O)(c1ccccc1)C1CCCC1 (centres undefined) | 270 | 14000 | – | – | – | – | –
35 | Cc1cc(CN2CCC(NC(=O)C(O)(c3ccccc3)C3CCCC3)CC2)cs1 (centres undefined) | 3.5 | 24 | – | – | – | – | –
36 | O=C(NC1CCN(Cc2ccoc2)CC1)C(O)(c1ccccc1)C1CCCC1 (centres undefined) | 50 | 1800 | – | – | – | – | –
37 | Nc1ccc(CN2CCC(NC(=O)[C@](O)(c3ccccc3)[C@@H]3CCC(F)(F)C3)CC2)cc1F | 6.1 | 310 | 78 | – | 78 | – | –
38 | O=C(NC1CCN(CC2CCCCCCC2)CC1)C(O)(c1ccccc1)C1CCCC1 (centres undefined) | 93 | 9400 | – | – | – | – | –
39 | COc1cccc(CN2CCC(NC(=O)[C@](O)(c3ccccc3)[C@@H]3CCC(F)(F)C3)CC2)c1 | – | – | 53 | – | 46 | – | –
